Measurements from ChEMBL document CHEMBL1134785, “Synthesis and biological evaluation of prostaglandin-F alkylphosphinic acid derivatives as bone anabolic agents for the treatment of osteoporosis” (J Med Chem, 2001).

Key:
[1] = test system: Rattus norvegicus; assay: Bone Volume /Tissue Volume (%)measured using micro Computed Tomography(CT) after a dose of 6000 ug/kg in Vertebral Bone; assay type: functional
In short: (§1)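 Micro-CT of the fifth lumbar vertebra, measuring cancellous bone volume and architecture. Rats were 6 months old, OVX 60 days before treatment, then dosed daily for 60 days. Test-agent doses were 10–3000 µg/kg, given as a once-daily subcutaneous injection; 6 mg/kg/day was given to the positive-control group. Groups were compared with vehicle by ANOVA plus LSD test.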

[2] = test system: Rattus norvegicus; assay: Bone Formation rate/tissue vol measured Histomorphometrically after a does of 6000 ug/kg in proximal tibial metaphysis; assay type: functional
In short: (§2)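 Proximal tibial metaphysis, 1 to 4 mm distal to the growth plate–metaphyseal junction, assessed by histomorphometry in 6-month-old female rats. Rats were ovariectomized (OVX) 60 days before dosing, then given daily injections for 60 days. Fluorochrome labels were xylenol orange 90 mg/kg before treatment and calcein 10 mg/kg at 14 and 4 days before sacrifice. Groups were compared with vehicle by ANOVA plus LSD test.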

[3] = test system: Rattus norvegicus; assay: Mineral surface/bone surface measured Histomorphometrically after a dose of 6000 ug/kg in proximal tibial metaphysis; assay type: functional
In short: (§3)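 Positive-control arm: rats ovariectomized at six months, then from day 60 given PGE2 at 6 mg/kg/day for 60 days. Labels were xylenol orange 90 mg/kg before treatment and calcein 10 mg/kg 14 and 4 days before sacrifice. The tibia was read by fluorescent-light histomorphometry; metaphysis region 1–4 mm distal to the growth plate junction.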

[4] = test system: Rattus norvegicus; assay: Periosteal mineralizing surface measured Histomorphometrically after a does of 6000 ug/kg in Tibial Diaphysis; assay type: functional
In short: (§4)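 A positive-control group of ovariectomized rats was injected daily at 6 mg/kg/day for 60 days, starting 60 days after surgery. Xylenol orange (90 mg/kg) was given before treatment and calcein (10 mg/kg) 14 and 4 days before sacrifice. Tibiae were read by fluorescent-light histomorphometry.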

[5] = test system: Rattus norvegicus; assay: Mineralizing apposition measured Histomorphometrically after a dose of 6000 ug/kg in […]; assay type: functional
[6] = test system: Rattus norvegicus; assay: Bone Volume /Tissue Volume (%)measured Histomorphometrically after a dose of 6000 ug/kg in proximal tibial metaphysis; assay type: functional; in short: as §2
[7] = test system: Rattus norvegicus; assay: Endosteal mineralizing surface measured Histomorphometrically after a does of 6000 ug/kg in Tibial Diaphysis; assay type: functional
[8] = test system: Rattus norvegicus; assay: Directly measured thickness measured using micro Computed Tomography(CT) after a dose of 6000 ug/kg in Vertebral Bone; assay type: functional; in short: as §1
[9] = test system: Rattus norvegicus; assay: Marrow area measured Histomorphometrically after a dose of 6000 ug/kg in Tibial Diaphysis; assay type: functional
[10] = test system: Rattus norvegicus; assay: Bone Formation rate/bone measured Histomorphometrically after a dose of 6000 ug/kg in proximal tibial metaphysis; assay type: functional; in short: as §2
[11] = test system: Rattus norvegicus; assay: Tissue area measured Histomorphometrically after a dose of 6000 ug/kg in Tibial Diaphysis; assay type: functional; in short: as §4
[12] = test system: Rattus norvegicus; assay: Derived trabecular thickness measured using micro Computed Tomography(CT) after a dose of 6000 ug/kg in Vertebral Bone; assay type: functional, Trabecula; in short: as §1
[13] = test system: Rattus norvegicus; assay: Trabecular no measured Histomorphometrically after a dose of 6000 ug/kg in proximal tibial metaphysis; assay type: functional, Trabecula
In short: (§5)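 A positive-control group of ovariectomized rats was injected daily at 6 mg/kg/day for 60 days, beginning 60 days post-surgery. Fluorochrome labels were xylenol orange (90 mg/kg) before treatment and calcein (10 mg/kg) 14 and 4 days before sacrifice. Histomorphometry covered the proximal tibial metaphysis 1-4 mm below the growth plate-metaphyseal junction.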

[14] = test system: Rattus norvegicus; assay: Trabecular thickness measured Histomorphometrically after a dose of 6000 ug/kg in proximal tibial metaphysis; assay type: functional, Trabecula; in short: as §5
[15] = test system: Rattus norvegicus; assay: Derived trabecular no measured using micro Computed Tomography(CT) after a dose of 6000 ug/kg in Vertebral Bone; assay type: functional, Trabecula; in short: as §1
[16] = test system: Rattus norvegicus; assay: Endosteal eroded surface measured Histomorphometrically after a dose of 6000 ug/kg in Tibial Diaphysis; assay type: functional
In short: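 Tibial histomorphometry in 6-month-old rats, OVX 60 days before treatment, then daily injection for 60 days. Vehicle was acetate-buffered saline with methylcellulose and polyoxyethylenesorbitan monooleate. Rats received xylenol orange 90 mg/kg before treatment and calcein 10 mg/kg at 14 and 4 days pre-sacrifice. Rats were killed by cardiac puncture under ketamine/xylazine. Groups were compared with vehicle by ANOVA plus LSD test.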

[17] = test system: Rattus norvegicus; assay: Mineral apposition measured Histomorphometrically after a dose of 6000 ug/kg in proximal tibial metaphysis; assay type: functional; in short: as §3
[18] = test system: Rattus norvegicus; assay: Connectivity density measured using micro Computed Tomography(CT) after a dose of 6000 ug/kg in Vertebral Bone; assay type: functional; in short: as §1

What does the source list for CCCCC[C@H](O)/C=C/[C@H]1[C@H](O)CC(=O)[C@@H]1C/C=C\CCCC(=O)O [DINOPROSTONE]?
Activity [1]: 43.79%; Activity [2]: 45.62%; Activity [3]: 36.23%; Periosteal mineralizing surface [4]: 58.37%; Mineralizing apposition rate [5]: 1.33 µm/day; Activity [6]: 11.65%; Endosteal mineralizing surface [7]: 61.22%; Directly measured thickness [8]: 149 µm; Marrow area [9]: 0.76 mm; Activity [10]: 394.7%; Tissue area [11]: 5.22 mm; Derived trabecular thickness [12]: 95.1 µm; Trabecular no. [13]: 1.76; Trabecular thickness [14]: 66.14; Derived trabecular number [15]: 4.6 1/mm; Endosteal eroded surface [16]: 0.79%; Mineral apposition rate [17]: 1.19 µm/day; Connectivity density [18]: 47.81 mm**-3
